Among the data in ChEMBL document CHEMBL5316316, “Designing Synthetic, Sulfated Glycosaminoglycan Mimetics That Are Orally Bioavailable and Exhibiting In Vivo Anticancer Activity” (J Med Chem, 2023) are IC50, Activity and APTT values, retold here.

Structures are written as SMILES. The source made the active and inactive calls. No cut-off for these calls is given here.

Series [1] is described as follows: Cytotoxicity against human HT-29 cells assessed as inhibition of spheroid growth. To be noted: HT-29 cell spheroids.
Series [2] relates to HT-29. In words: Cytotoxicity against human HT-29 cells assessed as reduction in cell viability incubated for 60 to 72 hrs by MTT assay. Type of series: toxicity, cell-based. To be noted: time 60-72 hrs. Summed up:
(§1)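 HT-29 monolayer cells were seeded at about 2.5 × 10^3 per well in DMEM:F12 with 10% FBS and incubated overnight at 37 °C, 5% CO2. Compound was added for 60–72 h. MTT (5 mg/mL in PBS) was added for 2–3 h, crystals were dissolved in DMSO and absorbance read at 590 nm. Results are percent of vehicle control, at least three replicates.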

Series [3] deals with HT-29. In words: Cytotoxicity against human HT-29 cells assessed as reduction in cell viability at 400 uM incubated for 60 to 72 hrs by MTT assay. Type of series: toxicity, cell-based. Conditions: ht-29, 400 µM, time 60-72 hrs. The method in brief: as §1
Series [4] has as its system HT-29. In words: Antitumor activity against human HT-29 cells xenografted in NCR nude mouse assessed as decrease in LGR5 expression at 100 mg/kg, ip administered 3 times a week for 4.6 weeks by Western blot analysis. It is filed as functional, organism-based. The method in brief:
(§2)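 Mice were randomized to 100 mg/kg IP three times/week for 4.6 weeks (14 doses). Tumors (n = 2/group) were dissociated and analysed by Western blot for LGR5, DCAMLK1 and BMI-1, and by flow cytometry for CD133+/CXCR4+ cells.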

Series [5] relates to Plasma. In words: Anticoagulant activity in human plasma assessed as prolongation of activated partial thromboplastin time by measuring concentration required to double APTT incubated for 4 mins by coagulometer analysis. Type of series: functional, cell-free. Summed up:
(§3)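 Pooled normal citrated human plasma (90 μL) mixed with 10 μL compound and 100 μL prewarmed ellagic acid APTT reagent, incubated 4 min at 37 °C, then recalcified with 100 μL prewarmed 25 mM CaCl2. Clot time read on a fibrometer (one-stage recalcification). Water blank gave the baseline. Concentration doubling APTT came from a quadratic trend-line fit.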

The test system of series [6] is Plasma. In words: Anticoagulant activity in pooled human plasma assessed as prolongation of activated partial thromboplastin time incubated for 4 mins by coagulometer analysis. It is filed as functional, cell-free. Summed up: as §3
The test system of series [7] is HT-29. In words: Antitumor activity against human HT-29 cells xenografted in NCR nude mouse assessed as decrease in DCAMKL1 expression at 100 mg/kg, ip administered 3 times a week for 4.6 weeks by Western blot analysis. It is filed as functional, organism-based. Summed up: as §2
The test system of series [8] is HT-29. Kind of series: Antitumor activity against human HT-29 cells xenografted in NCR nude mouse assessed as decrease in BMI-1 expression at 100 mg/kg, ip administered 3 times a week for 4.6 weeks by Western blot analysis. It is filed as functional, organism-based. Summed up:
as §2

Series [9] relates to HT-29. Kind of series: Antitumor activity against human HT-29 cells xenografted in NCR nude mouse assessed as reduction in tumor growth at 100 mg/kg, ip administered 3 times a week for 3 weeks. It is filed as functional, organism-based.
The test system of series [10] is Plasma. In words: Anticoagulant activity in pooled human plasma assessed as prolongation of activated partial thromboplastin time at 900 uM incubated for 4 mins by coagulometer analysis. It is filed as functional. The method in brief:
as §3

Series [11] relates to HT-29. Kind of series: Anticancer activity against human HT-29 cells assessed as inhibition of CD133+ expression level. Type of series: functional, cell-based.
The test system of series [12] is HT-29. Kind of series: Anticancer activity against human HT-29 cells assessed as inhibition of LGR5 expression level. It is filed as functional, cell-based.
Series [13] has as its system HT-29. In words: Anticancer activity against human HT-29 cells assessed as inhibition of DCAMLK1 expression level. Type of series: functional, cell-based.
In series [14] the test system is HT-29. Kind of series: Anticancer activity against human HT-29 cells assessed as inhibition of CXCR4+ expression level. It is filed as functional, cell-based.
A further series concerns Mus musculus. Kind of series: Antithrombotic activity in ICR mouse model of tail-bleeding assessed as increase in blood loss at 100 mg/kg, iv.
The subject of series [15] is HT-29. In words: Cytotoxicity against human HT-29 cells assessed as reduction in cell viability at 100 uM incubated for 60 to 72 hrs by MTT assay. Type of series: toxicity, cell-based. Conditions: ht-29, 100 µM, time 60-72 hrs. Summed up:
as §1

For series [16], the system named is HT-29. Kind of series: Antitumor activity against human HT-29 cells xenografted in NCR nude mouse assessed as increase in proportion of CSC at 25 mg/kg, ip administered for 3 weeks in presence of oxaliplatin by flow cytometry analysis (reference value: 11.37 %). Type of series: functional. The method in brief: (§4)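 HT-29 cells (1×10^6 bulk, or 1×10^5 FACS-sorted CD133+/CXCR4+) injected subcutaneously into NCr nude mice. Once tumors were palpable (>50 mm3), 5-fluorouracil 25 mg/kg plus oxaliplatin 2 mg/kg given IP weekly for 3 weeks, then mice randomized for further treatment. Tumor volume by Vernier caliper three times weekly. Ex vivo xenograft cells were digested with collagenase IV and assessed for 1°–4° spheroids (50–150 μm) and for Dual Hi/LGR5+ cells by flow cytometry.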

Series [17] has as its system HT-29. In words: Antitumor activity against human HT-29 cells xenografted in NCR nude mouse assessed as increase in number of spheroids at 25 mg/kg, ip administered for 3 weeks in presence of oxaliplatin. It is filed as functional, organism-based. Summed up: as §4
Series [18] has as its system HT-29. In words: Antitumor activity against human HT-29 cells xenografted in NCR nude mouse assessed as spheroid formation at 25 mg/kg, ip administered for 3 weeks in presence of oxaliplatin. It is filed as functional, organism-based. The method in brief: as §4
Series [19] relates to HT-29. Kind of series: Antitumor activity against human HT-29 cells xenografted in NCR nude mouse assessed as reduction in tumor volume at 25 mg/kg, ip administered for 3 weeks in presence of oxaliplatin by vernier caliper method. It is filed as functional, organism-based. Summed up: as §4

Turning to `O=c1cc(-c2ccc(OS(=O)(=O)[O-])cc2)oc2cc(OS(=O)(=O)[O-])cc(OCC3CCC(COc4cc(OS(=O)(=O)[O-])cc5oc(-c6ccc(OS(=O)(=O)[O-])cc6)cc(=O)c45)CC3)c12.[Na+].[Na+].[Na+].[Na+]` (stereo unspecified), the IC50 in series [1] is 46 µM. For the same compound, the Activity result in the series on HT-29 [2] is given as “Non-Toxic”.

Consider `CC(C)CCC[C@@H](C)[C@H]1CC[C@H]2[C@@H]3CC=C4C[C@@H](OCCCCCOc5cc(-c6oc7cc(OS(=O)(=O)[O-])cc(OCCCOc8cc(OS(=O)(=O)[O-])cc9oc(-c%10ccc(OS(=O)(=O)[O-])c(OS(=O)(=O)[O-])c%10)c(OS(=O)(=O)[O-])c(=O)c89)c7c(=O)c6OS(=O)(=O)[O-])ccc5OS(=O)(=O)[O-])CC[C@]4(C)[C@H]3CC[C@]12C.[Na+].[Na+].[Na+].[Na+].[Na+].[Na+].[Na+]`, for which the values for the Activity result in the series with HT-29 [3] and in the series with Plasma [6] were “Toxic” and “Dose-Dependent Effect”, respectively. For the same compound, the outcome with HT-29 [4], in the series on Plasma [5], in the series with HT-29 [7] and in the series with HT-29 [8] was Active. Besides, the IC50 in series [1] came out at 11.5 µM.

For `O=c1c(OS(=O)(=O)[O-])c(-c2ccc(OS(=O)(=O)[O-])c(OS(=O)(=O)[O-])c2)oc2cc(OS(=O)(=O)[O-])cc(OCC3CCC(COc4cc(OS(=O)(=O)[O-])cc5oc(-c6ccc(OS(=O)(=O)[O-])c(OS(=O)(=O)[O-])c6)c(OS(=O)(=O)[O-])c(=O)c45)CC3)c12.[Na+].[Na+].[Na+].[Na+].[Na+].[Na+].[Na+].[Na+]` (stereo unspecified), the IC50 in [1] was 4 µM. In addition, the Activity entry with HT-29 [2] is on record as “Non-Toxic”.

For `O=c1c(OS(=O)(=O)[O-])c(-c2ccc(OS(=O)(=O)[O-])cc2OS(=O)(=O)[O-])oc2cc(OS(=O)(=O)[O-])cc(OCC3CCC(COc4cc(OS(=O)(=O)[O-])cc5oc(-c6ccc(OS(=O)(=O)[O-])cc6OS(=O)(=O)[O-])c(OS(=O)(=O)[O-])c(=O)c45)CC3)c12.[Na+].[Na+].[Na+].[Na+].[Na+].[Na+].[Na+].[Na+]` (stereo unspecified), the IC50 in series [1] was determined as 17.9 µM. Further, the Activity entry in the series on HT-29 [2] is given as “Non-Toxic”.

For `O=c1c(OS(=O)(=O)[O-])c(-c2ccc(OS(=O)(=O)[O-])c(OS(=O)(=O)[O-])c2)oc2cc(OS(=O)(=O)[O-])cc(OCCCOc3cc(OS(=O)(=O)[O-])cc4oc(-c5ccc(OS(=O)(=O)[O-])c(OS(=O)(=O)[O-])c5)c(OS(=O)(=O)[O-])c(=O)c34)c12.[Na+].[Na+].[Na+].[Na+].[Na+].[Na+].[Na+].[Na+]`, the outcome in the series with HT-29 [9], in the series with HT-29 [11], in the series on HT-29 [12], in the series on HT-29 [13] and in the series with HT-29 [14] was Active. The Activity result with Plasma [6] is “Dose-Dependent Effect”; with HT-29 [2], “Non-Toxic”. Moreover, in the series with Plasma [10], the APTT came to 68 s. Besides, in series [1], the IC50 came out at 29.6 µM.

`CC(C)CCC[C@@H](C)[C@H]1CC[C@H]2[C@@H]3CC=C4C[C@@H](OCCCCCCCCOc5cc(-c6oc7cc(OS(=O)(=O)[O-])cc(OCCCOc8cc(OS(=O)(=O)[O-])cc9oc(-c%10ccc(OS(=O)(=O)[O-])c(OS(=O)(=O)[O-])c%10)c(OS(=O)(=O)[O-])c(=O)c89)c7c(=O)c6OS(=O)(=O)[O-])ccc5OS(=O)(=O)[O-])CC[C@]4(C)[C@H]3CC[C@]12C.[Na+].[Na+].[Na+].[Na+].[Na+].[Na+].[Na+]`: the outcome with Plasma [5] and in the series on Mus musculus was Active. For the same compound, the Activity result was “Dose-Dependent Effect” with Plasma [6] and “Toxic” with HT-29 [15]. Moreover, the IC50 in [1] came out at 0.8 µM.

`O=c1[nH]cc(F)c(=O)[nH]1` [FLUOROURACIL]: the Activity in the series on HT-29 [16] was determined as 26.4%. Moreover, the outcome in the series on HT-29 [17], in the series on HT-29 [18] and in the series with HT-29 [19] was Active.
